Test results from ChEMBL document CHEMBL1926565, “Synthesis, antiproliferative activities and telomerase inhibition evaluation of novel asymmetrical 1,2-disubstituted amidoanthraquinone derivatives” (Eur J Med Chem, 2012).
The source made the active and inactive calls. No cut-off for these calls is given here.

How the values were obtained:
MOLT-4 = assay: Cytotoxicity against human MOLT4 cells assessed as cellular growth at 10 uM; type: functional
Method in brief: (§1)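 Single-dose screen run by the NCI across its 60-human-tumour-cell-line panel; growth recorded for each cell line.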

EKVX = assay: Cytotoxicity against human EKVX cells assessed as cellular growth at 10 uM; type: functional; method in brief: as §1
NCI/ADR-RES = assay: Cytotoxicity against human NCI/ADR-RES cells assessed as cellular growth at 10 uM; type: functional; method in brief: as §1
HCC 2998 = assay: Cytotoxicity against human HCC2998 cells assessed as cellular growth at 10 uM; type: functional; method in brief: as §1
NCI-H522 = assay: Cytotoxicity against human NCI-H522 cells assessed as cellular growth at 10 uM; type: functional; method in brief: as §1
[1] = target: Telomerase reverse transcriptase (Homo sapiens) (UniProt O14746); assay: Residual activity of human TERT in H1299 cells at 10 uM after 24 hrs by SEAP reporter gene assay
PC-3 = assay: Cytotoxicity against human PC3 cells after 48 hrs by SRB assay; type: functional, cell-based; conditions: PC-3, 48 h
Method in brief: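 PC-3 cells grown in RPMI1640 with 10% FBS at 37 °C, 5% CO₂. Seeded in medium with 5% FBS; after 24 h, one plate fixed with 10% TCA as T₀. Compound or 0.1% DMSO vehicle added for 48 h, then TCA fixation and 0.4% SRB in 1% acetic acid. Dye solubilized in 10 mM Trizma base, absorbance read at 515 nm. IC50 is the concentration giving 50% reduction of the protein gain in controls.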

HCT-15 = assay: Cytotoxicity against human HCT15 cells assessed as cellular growth at 10 uM; type: functional; method in brief: as §1
OVCAR-3 = assay: Cytotoxicity against human OVCAR3 cells assessed as cellular growth at 10 uM; type: functional; method in brief: as §1
IGROV-1 = assay: Cytotoxicity against human IGROV1 cells assessed as cellular growth at 10 uM; type: functional; method in brief: as §1
BT-549 = assay: Cytotoxicity against human BT549 cells assessed as cellular growth at 10 uM; type: functional; method in brief: as §1
SW-620 = assay: Cytotoxicity against human SW620 cells assessed as cellular growth at 10 uM; type: functional
SK-MEL-2 = assay: Cytotoxicity against human SK-MEL-2 cells assessed as cellular growth at 10 uM; type: functional; method in brief: as §1
A498 = assay: Cytotoxicity against human A498 cells assessed as cellular growth at 10 uM; type: functional; method in brief: as §1
SF-268 = assay: Cytotoxicity against human SF268 cells assessed as cellular growth at 10 uM; type: functional; method in brief: as §1
786-0 = assay: Cytotoxicity against human 786-0 cells assessed as cellular growth at 10 uM; type: functional; method in brief: as §1
[2] = target: Telomerase reverse transcriptase (Homo sapiens) (UniProt O14746); assay: Residual activity of human TERT in H1299 cells at 100 uM after 24 hrs by SEAP reporter gene assay
UACC-62 = assay: Cytotoxicity against human UACC62 cells assessed as cellular growth at 10 uM; type: functional
MDA-MB-231 = assay: Cytotoxicity against human MDA-MB-231 cells assessed as cellular growth at 10 uM; type: functional; method in brief: as §1
OVCAR-5 = assay: Cytotoxicity against human OVCAR5 cells assessed as cellular growth at 10 uM; type: functional; method in brief: as §1
MCF7 = assay: Cytotoxicity against human MCF7 cells assessed as cellular growth at 10 uM; type: functional; method in brief: as §1
DU-145 = assay: Cytotoxicity against human DU145 cells assessed as cellular growth at 10 uM; type: functional; method in brief: as §1
LOX IMVI = assay: Cytotoxicity against human LOXIMVI cells assessed as cellular growth at 10 uM; type: functional; method in brief: as §1
NCI-H460 = assay: Cytotoxicity against human NCI-H460 cells assessed as cellular growth at 10 uM; type: functional; method in brief: as §1
SF-295 = assay: Cytotoxicity against human SF295 cells assessed as cellular growth at 10 uM; type: functional; method in brief: as §1
MDA-MB-435 = assay: Cytotoxicity against human MDA-MB-435 cells assessed as cellular growth at 10 uM; type: functional; method in brief: as §1
KM12 = assay: Cytotoxicity against human KM12 cells assessed as cellular growth at 10 uM; type: functional; method in brief: as §1
OVCAR-4 = assay: Cytotoxicity against human OVCAR4 cells assessed as cellular growth at 10 uM; type: functional; method in brief: as §1
SK-MEL-5 = assay: Cytotoxicity against human SK-MEL-5 cells assessed as cellular growth at 10 uM; type: functional
SNB-75 = assay: Cytotoxicity against human SNB75 cells assessed as cellular growth at 10 uM; type: functional
[3] = Growth of human H1299 cells at 100 uM 48 hrs by MTT assay; conditions: NCI-H1299, 48 h
[4] = target: Telomerase reverse transcriptase (Homo sapiens) (UniProt O14746); assay: Residual activity of human TERT in H1299 cells at 1 uM after 24 hrs by SEAP reporter gene assay
M14 = assay: Cytotoxicity against human M14 cells assessed as cellular growth at 10 uM; type: functional; method in brief: as §1
TK-10 = assay: Cytotoxicity against human TK10 cells assessed as cellular growth at 10 uM; type: functional
NCI-H226 = assay: Cytotoxicity against human NCI-H226 cells assessed as cellular growth at 10 uM; type: functional; method in brief: as §1
SN12C = assay: Cytotoxicity against human SN12C cells assessed as cellular growth at 10 uM; type: functional
SK-MEL-28 = assay: Cytotoxicity against human SK-MEL-28 cells assessed as cellular growth at 10 uM; type: functional; method in brief: as §1
U-251 = assay: Cytotoxicity against human U251 cells assessed as cellular growth at 10 uM; type: functional
NCI-H23 = assay: Cytotoxicity against human NCI-H23 cells assessed as cellular growth at 10 uM; type: functional; method in brief: as §1
SF-539 = assay: Cytotoxicity against human SF539 cells assessed as cellular growth at 10 uM; type: functional; method in brief: as §1
ACHN = assay: Cytotoxicity against human ACHN cells assessed as cellular growth at 10 uM; type: functional; method in brief: as §1
CCRF-CEM = assay: Cytotoxicity against human CCRF-CEM cells assessed as cellular growth at 10 uM; type: functional; method in brief: as §1
HOP-92 = assay: Cytotoxicity against human HOP92 cells assessed as cellular growth at 10 uM; type: functional; method in brief: as §1
[5] = Cytotoxicity against human Hs 578T cells assessed as cellular growth at 10 uM; type: functional; method in brief: as §1
HL-60(TB) = assay: Cytotoxicity against human HL-60(TB) cells assessed as cellular growth at 10 uM; type: functional; method in brief: as §1
[6] = Growth of human H1299 cells at 1 uM after 48 hrs by MTT assay; conditions: NCI-H1299, 48 h
MDA-MB-468 = assay: Cytotoxicity against human MDA-MB-468 cells assessed as cellular growth at 10 uM; type: functional; method in brief: as §1
SR = assay: Cytotoxicity against human SR cells assessed as cellular growth at 10 uM; type: functional
HT-29 = assay: Cytotoxicity against human HT-29 cells assessed as cellular growth at 10 uM; type: functional; method in brief: as §1
HOP-62 = assay: Cytotoxicity against human HOP62 cells assessed as cellular growth at 10 uM; type: functional; method in brief: as §1
[7] = target: Telomerase reverse transcriptase (Homo sapiens) (UniProt O14746); assay: Inhibition of telomerase activity in human H1299 cell free extract at 10 uM by modified TRAP assay
Method in brief: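 TRAP assay using total cell lysate from H1299 lung cancer cells as the telomerase source, with protein measured against BSA standards. Compounds tested at 10 µM. Controls were lysate without inhibitor (positive) and RNase A-treated extract without inhibitor (negative).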

HCT-116 = assay: Cytotoxicity against human HCT116 cells assessed as cellular growth at 10 uM; type: functional; method in brief: as §1
NCI-H322M = assay: Cytotoxicity against human NCI-H322M cells assessed as cellular growth at 10 uM; type: functional; method in brief: as §1
[8] = Growth of human H1299 cells at 10 uM after 48 hrs by MTT assay; conditions: NCI-H1299, 48 h
SNB-19 = assay: Cytotoxicity against human SNB19 cells assessed as cellular growth at 10 uM; type: functional
UO-31 = assay: Cytotoxicity against human UO31 cells assessed as cellular growth at 10 uM; type: functional
Malme-3M = assay: Cytotoxicity against human MALME-3M cells assessed as cellular growth at 10 uM; type: functional; method in brief: as §1

Telomerase reverse transcriptase (Homo sapiens), sequence (O14746 whole entry): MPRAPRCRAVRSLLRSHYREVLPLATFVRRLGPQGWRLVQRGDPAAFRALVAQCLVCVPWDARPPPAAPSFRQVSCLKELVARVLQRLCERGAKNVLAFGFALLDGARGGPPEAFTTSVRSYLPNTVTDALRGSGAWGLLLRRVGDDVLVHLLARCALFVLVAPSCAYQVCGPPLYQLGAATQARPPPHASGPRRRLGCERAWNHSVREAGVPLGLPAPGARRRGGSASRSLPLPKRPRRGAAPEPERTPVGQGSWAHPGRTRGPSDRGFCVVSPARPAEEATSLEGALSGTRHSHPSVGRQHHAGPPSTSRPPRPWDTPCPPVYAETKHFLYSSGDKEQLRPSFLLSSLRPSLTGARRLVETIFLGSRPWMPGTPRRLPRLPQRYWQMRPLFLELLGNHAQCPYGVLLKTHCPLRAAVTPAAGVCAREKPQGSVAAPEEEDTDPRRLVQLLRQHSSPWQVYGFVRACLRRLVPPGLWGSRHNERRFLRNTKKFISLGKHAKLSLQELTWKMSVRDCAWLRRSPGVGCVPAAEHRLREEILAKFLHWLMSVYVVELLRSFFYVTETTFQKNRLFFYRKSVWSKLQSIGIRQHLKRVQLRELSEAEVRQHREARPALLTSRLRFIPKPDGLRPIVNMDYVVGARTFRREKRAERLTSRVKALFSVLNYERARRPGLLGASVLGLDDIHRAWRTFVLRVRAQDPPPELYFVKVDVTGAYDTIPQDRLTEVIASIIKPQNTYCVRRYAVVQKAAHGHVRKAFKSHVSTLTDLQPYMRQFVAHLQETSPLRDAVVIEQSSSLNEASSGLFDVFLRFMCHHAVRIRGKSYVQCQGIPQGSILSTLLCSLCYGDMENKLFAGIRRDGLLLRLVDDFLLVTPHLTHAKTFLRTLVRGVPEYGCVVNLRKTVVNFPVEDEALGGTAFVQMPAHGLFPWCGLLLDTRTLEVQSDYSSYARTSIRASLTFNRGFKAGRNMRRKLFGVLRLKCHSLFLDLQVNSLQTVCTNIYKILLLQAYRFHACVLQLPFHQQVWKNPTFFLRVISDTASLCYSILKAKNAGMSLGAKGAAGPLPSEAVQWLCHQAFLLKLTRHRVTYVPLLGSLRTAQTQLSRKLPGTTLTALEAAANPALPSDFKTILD

`O=C(CCl)Nc1ccc2c(c1NC(=O)Cc1ccccc1)C(=O)c1ccccc1C2=O` gave an Activity (MOLT-4) of 11.4%, an Activity (EKVX) of 102.08% and an Activity (NCI/ADR-RES) of 86.87%. The Activity (HCC 2998) was 94.74%, the Activity (NCI-H522) was 43.37% and the residual activity [1] was 9%. It also gave an IC50 (PC-3) of over 20 µM, an Activity (HCT-15) of 68.55% and an Activity (OVCAR-3) of 86.38%. For the same molecule, the Activity (IGROV-1) was 41.03%, the Activity (BT-549) was 79.78% and the Activity (SW-620) was 83.41%. It also gave an Activity (SK-MEL-2) of -6.49%, an Activity (A498) of 91.79% and an Activity (SF-268) of 80.14%. The Activity (786-0) was 97.26%, the residual activity [2] was 7% and the Activity (UACC-62) was 59.67%. For the same molecule, the Activity (MDA-MB-231) was 82.04%, the Activity (OVCAR-5) was 119.04% and the Activity (MCF7) was 51%. For the same molecule, the Activity (DU-145) was 85.83%, the Activity (LOX IMVI) was 36.29% and the Activity (NCI-H460) was 104.5%. It also gave an Activity (SF-295) of 98.48%, an Activity (MDA-MB-435) of 80.4% and an Activity (KM12) of 80.59%. It also gave an Activity (OVCAR-4) of 80.4%, an Activity (SK-MEL-5) of 51.32% and an Activity (SNB-75) of 109.14%. The growth, % of control at 100 µM [3] was 3%, the residual activity [4] was 84% and the Activity (M14) was 87.1%. It also gave an Activity (TK-10) of 120.81%, an Activity (NCI-H226) of 80.49% and an Activity (SN12C) of 79.93%. For the same molecule, the Activity (SK-MEL-28) was 88.68%, the Activity (U-251) was 66.17% and the Activity (NCI-H23) was 64.75%. For the same molecule, the Activity (SF-539) was 107.09%, the Activity (ACHN) was 79.64% and the Activity (CCRF-CEM) was 33.97%. It also gave an Activity (HOP-92) of 73.63%, an Activity [5] of 66.65% and an Activity (HL-60(TB)) of 41.36%. It also gave a growth, % of control at 1 µM [6] of 81%, an Activity (MDA-MB-468) of 51.02% and an Activity (SR) of -31.25%. For the same molecule, the Activity (HT-29) was 88.84%, the Activity (HOP-62) was 115.67% and the inhibition [7] was “inactive”. For the same molecule, the Activity (HCT-116) was 67.55%, the Activity (NCI-H322M) was 104.38% and the growth, % of control at 10 µM [8] was 5%. For the same molecule, the Activity (SNB-19) was 124.27%, the Activity (UO-31) was 58.19% and the Activity (Malme-3M) was 47.07%.
`O=C(CCl)Nc1ccc2c(c1NC(=O)c1cccc(F)c1)C(=O)c1ccccc1C2=O` gave a residual activity [1] of 1%, an IC50 (PC-3) of 3.48 µM and a residual activity [2] of 0%. The growth, % of control at 100 µM [3] was 1%, the residual activity [4] was 26% and the growth, % of control at 1 µM [6] was 18%. For the same molecule, the inhibition [7] was “inactive” and the growth, % of control at 10 µM [8] was 8%.
Work on `O=C(CCl)Nc1ccc2c(c1NC(=O)c1ccno1)C(=O)c1ccccc1C2=O` yielded a residual activity [1] of 4%, an IC50 (PC-3) of 3.78 µM and a residual activity [2] of 1%. For the same molecule, the growth, % of control at 100 µM [3] was 0%, the residual activity [4] was 92% and the growth, % of control at 1 µM [6] was 105%. The inhibition [7] was “inactive” and the growth, % of control at 10 µM [8] was 3%.
In the case of `O=C(CCl)Nc1ccc2c(c1NC(=O)c1cccc(Cl)c1)C(=O)c1ccccc1C2=O`, the residual activity [1] is reported as 6%, the IC50 (PC-3) is reported as 3.51 µM and the residual activity [2] is reported as 3%. For the same molecule, the growth, % of control at 100 µM [3] was 0%, the residual activity [4] was 80% and the growth, % of control at 1 µM [6] was 89%. For the same molecule, the inhibition [7] was “inactive” and the growth, % of control at 10 µM [8] was 5%.
Work on `Cc1ccc(C(=O)Nc2c(NC(=O)CN(C)CCc3ccccn3)ccc3c2C(=O)c2ccccc2C3=O)cc1` yielded a residual activity [1] of 11%, an IC50 (PC-3) of 6.68 µM and a residual activity [2] of 22%. For the same molecule, the growth, % of control at 100 µM [3] was 1%, the residual activity [4] was 94% and the growth, % of control at 1 µM [6] was 90%. For the same molecule, the inhibition [7] was “inactive” and the growth, % of control at 10 µM [8] was 46%.
